Laboratory results: ChEMBL document CHEMBL1130998, “Structure-activity requirements for flavone cytotoxicity and binding to tubulin” (J Med Chem, 1998)

How the values were obtained:
[1] = test system: Panel NCI-60 (60 carcinoma cell lines); test: In vitro cytotoxic potency against NCI-60 human tumor cell line; type: functional
[2] = biological target: Tubulin (Homo sapiens) (UniProt P68371+Q9H4B7+P0DPH7+P68366+Q13509+Q71U36+P04350+Q3ZCM7+P07437+P68363+Q9BQE3+Q6PEY2+Q13885+Q9BVA1+Q9BUF5); test: In vitro inhibition of binding of [3H]colchicine to tubulin at 50 mM.; type: protein-complex assay
[3] = biological target: Tubulin; test: In vitro inhibitory activity against tubulin polymerization (10 uM); type: protein-complex assay
[4] = biological target: T1, Tubulin (Bos taurus) (UniProt Q6B856+Q862L2+Q862F3); test: In vitro inhibition of binding of [3H]colchicine to tubulin (10 uM) at compound concentration of 5 mM; type: protein assay
[5] = biological target: T1, Tubulin (Bos taurus); test: In vitro inhibition of binding of [3H]colchicine to tubulin (10 uM) at compound concentration of 50 mM; type: protein assay
[6] = test system: Panel NCI-60 (60 carcinoma cell lines); test: In vitro cytotoxic potency against NCI-60 human tumor cell line was determined; type: functional
Procedure, shortened: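 Tested in the NCI primary in vitro human tumor cell screen. Potency was taken from the dose-response curves, which were also analysed for the differential cytotoxicity pattern typical of antimitotic standard agents.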

Structure (SMILES) | GI50 [1] | also measured
COc1cc(-c2oc3c(OC)c(O)c(OC)c(O)c3c(=O)c2OC)ccc1O | 27 µM | inhibition [2]: 6%; IC50 [3]: > 40 µM
COc1ccc(-c2cc(=O)c3c(O)c(O)c(OC)cc3o2)cc1O | > 100 µM | –
COc1cc(-c2cc(=O)c3c(O)c(OC)c(OC)c(OC)c3o2)cc(OC)c1OC [GARDENIN] | 19 µM | inhibition [2]: 0%; IC50 [3]: > 40 µM
COc1cc(-c2oc3c(OC)c(O)c(OC)c(O)c3c(=O)c2OC)cc(OC)c1OC | 54 µM | inhibition [2]: 6%; IC50 [3]: > 40 µM
COc1ccc(-c2cc(=O)c3c(O)c(OC)c(OC)c(OC)c3o2)cc1OC [5-DEMETHYLNOBILETIN] | 17 µM | inhibition [2]: 5%; IC50 [3]: > 40 µM
COc1ccc(-c2cc(=O)c3c(OC)c(OC)c(OC)c(OC)c3o2)cc1OC [NOBILETIN] | 40 µM | –
COc1cc(-c2oc3c(OC)c(OC)c(OC)c(O)c3c(=O)c2OC)ccc1O | 7.6 µM | inhibition [2]: 0%; IC50 [3]: > 40 µM
COc1ccc(-c2oc3cc(OC)c(OC)c(O)c3c(=O)c2O)cc1O | 4 µM | inhibition [2]: 9%; IC50 [3]: > 40 µM
COc1ccc(-c2oc3cc(OC)cc(O)c3c(=O)c2OC)cc1 | 54 µM | –
COc1ccc(-c2cc(=O)c3c(OC)c(OC)c(OC)c(OC)c3o2)cc1 [TANGERETIN] | 54 µM | –
COc1ccc(-c2cc(=O)c3c(OC)c(OC)c(OC)c(OC)c3o2)c(OC)c1 | 26 µM | –
COc1cc(OC)cc(-c2cc(=O)c3c(OC)c(OC)c(OC)c(OC)c3o2)c1 | 30 µM | –
COc1ccc2c(=O)cc(-c3ccc(OC)c(OC)c3OC)oc2c1 | 78 µM | –
COc1ccc(-c2cc(=O)c3c(OC)c(OC)c(OC)cc3o2)cc1 | 28 µM | –
COc1ccc(-c2oc3ccc(C)cc3c(=O)c2O)cc1 | 76 µM | –
COc1ccc2oc(-c3ccc(OC)c(OC)c3OC)cc(=O)c2c1 | 42 µM | –
COc1ccc(-c2oc3cc(O)cc(O)c3c(=O)c2OC)cc1OCc1ccccc1 | 8.3 µM | –
COc1ccc(-c2cc(=O)c3c(O)cccc3o2)c(OC)c1OC | 45 µM | –
COc1ccc(-c2oc3cc(OC)c(C)c(C)c3c(=O)c2OC)cc1O | 44 µM | –
COc1cc(-c2cc(=O)c3c(OC)c(OC)c(OC)c(OC)c3o2)cc(OC)c1OC [HEPATAMETHOXYFLAVONE] | 32 µM | –
COc1ccc(-c2cc(=O)c3c(O)cc(O)cc3o2)cc1OC | 48 µM | –
COc1ccc(-c2cc(=O)c3c(OC)c(O)c(OC)cc3o2)cc1 | 43 µM | –
COc1cc(-c2oc3c(OC)c(OC)cc(O)c3c(=O)c2OC)ccc1O [TERNATIN] | 9.5 µM | inhibition [2]: 0%; IC50 [3]: > 40 µM
COc1ccc(-c2oc3cc(O)cc(O)c3c(=O)c2OC)cc1O | 1.7 µM | inhibition [4]: 43%; inhibition [5]: 75%; IC50 [3]: 3 µM
COc1cc(-c2cc(=O)c3c(O)c(OC)c(OC)c(OC)c3o2)ccc1O | 22 µM | –
COc1ccc(-c2oc3cc(OC(C)=O)cc(OC(C)=O)c3c(=O)c2OC)cc1 | 15 µM | –
COc1ccc(-c2oc3c(OC)c(OC)c(OC)c(OC)c3c(=O)c2OC)cc1OC [3,5,6,7,8,3',4'-HEPTAMETHOXYFLAVONE] | > 27 µM | inhibition [2]: 1%; IC50 [3]: > 40 µM

Structure (SMILES) | GI50 [1] | also measured
O=c1c(O)c(-c2ccc(O)c(O)c2)oc2cc(O)ccc12 [FISETIN] | 18 µM | –
COc1c(O)cc2oc(-c3ccc(O)cc3)cc(=O)c2c1O [HISPIDULIN] | 33 µM | –
COc1ccc(-c2oc3c(OC)c(OC)c(OC)c(O)c3c(=O)c2OC)cc1OC | 7.1 µM | inhibition [2]: 4%; IC50 [3]: > 40 µM
COc1cc(OC)c2c(=O)c(OC)c(-c3ccc(OC)c(O)c3)oc2c1 | > 100 µM | –
COc1cc(O)c2c(=O)c(OC)c(-c3ccc(OC)c(OC)c3)oc2c1 [RETUSIN] | 65 µM | –
COc1ccc(-c2oc3cc(OC)c(O)c(OC)c3c(=O)c2OC)cc1O | 54 µM | –
COc1ccc(-c2oc3c(O)c(OC)cc(O)c3c(=O)c2OC)cc1OC | > 100 µM | –
COc1cc2oc(-c3ccc(O)cc3)cc(=O)c2c(OC)c1O | 62 µM | –
COc1ccc(-c2oc3cc(O)cc(O)c3c(=O)c2OC)cc1 [ERMANIN] | 24 µM | –
COc1ccc(-c2oc3cc(O)c(OC)cc3c(=O)c2OC)cc1O | 19 µM | –
COc1cc(OC)c2c(=O)cc(-c3ccc(OC)c(OC)c3OC)oc2c1 | 79 µM | –
COc1c(OC)c(O)c2c(=O)cc(-c3ccc(O)c(O)c3)oc2c1OC [SIDERITIFLAVONE] | 4 µM | –
COc1cc(OC)c2c(=O)c(O)c(-c3ccc(OC)c(OC)c3)oc2c1 | 6.6 µM | inhibition [2]: 0%; IC50 [3]: > 40 µM
COc1c(OC)c(OC)c2c(=O)cc(-c3ccc(OC(C)C)cc3)oc2c1OC | 11 µM | –
COc1ccc(-c2oc3cc(O)c(OC)c(O)c3c(=O)c2OC)cc1O [CENTAUREIDIN] | 0.24 µM | inhibition [4]: 35%; inhibition [5]: 76%; IC50 [3]: 2 µM
COc1ccc(-c2cc(=O)c3c(O)cc(O)cc3o2)c(OC)c1OC | 68 µM | –
O=c1c(O)c(-c2ccc(O)c(O)c2)oc2cc(O)cc(O)c12 [QUERCETIN] | 60 µM | –
COc1ccc(-c2oc3c(OC)c(OC)c(OC)c(O)c3c(=O)c2OC)cc1O | 0.13 µM | inhibition [4]: 59%; inhibition [5]: 89%; IC50 [3]: 0.83 µM
COc1c(O)c(OC)c2oc(-c3ccc(O)c(O)c3)c(OC)c(=O)c2c1O | 20 µM | –
COc1cc(O)c2c(=O)c(O)c(-c3ccc(OC)c(O)c3)oc2c1 [OMBUINE] | 37 µM | –
COc1cc2oc(-c3ccc(O)cc3)cc(=O)c2c(OC)c1OC | > 100 µM | –
COc1ccc(-c2cc(=O)c3c(O)c(OC)c(O)cc3o2)cc1OC [EUPATILIN] | 15 µM | inhibition [2]: 6%; IC50 [3]: > 40 µM
COc1ccc(-c2oc3ccccc3c(=O)c2O)cc1OC [3-HYDROXY-3',4'-DIMETHOXYFLAVONE] | 32 µM | –
COc1ccc(-c2oc3cc(O)c(OC)c(O)c3c(=O)c2O)cc1 [BETULETOL] | 4.1 µM | –
COc1cc(OC)c(-c2cc(=O)c3c(O)c(OC)c(OC)c(OC)c3o2)cc1OC | 60 µM | –
COc1ccc(-c2cc(=O)c3c(OC)cccc3o2)c(OC)c1OC | 89 µM | –
COc1ccc(-c2cc(=O)c3c(O)cc(C)cc3o2)cc1OC | > 100 µM | –

Structure (SMILES) | GI50 [1] | also measured
COc1ccc(-c2cc(=O)c3ccc(O)cc3o2)c(OC)c1OC | 58 µM | –
COc1cc(O)c2c(=O)c(O)c(-c3ccc(O)c(O)c3)oc2c1 [RHAMNETIN] | 8.9 µM | –
COc1ccc(-c2cc(=O)c3cc(O)ccc3o2)c(OC)c1OC | 30 µM | –
O=c1c(O)c(-c2c(O)cccc2O)oc2cc(O)cc(O)c12 | > 100 µM | –
CCOc1cc(O)c2c(=O)c(OC)c(-c3ccc(OC)c(O)c3)oc2c1 | 12 µM | –
O=c1c(O)c(-c2cc(O)c(O)c(O)c2)oc2cc(O)cc(O)c12 [MYRICETIN] | 36 µM | –
COc1ccc(-c2oc3cc(OC)ccc3c(=O)c2O)cc1 | 4.2 µM | –
COc1ccc(-c2cc(=O)c3c(O)c(OC)c(O)cc3o2)cc1O | 6 µM | –
COc1cc(-c2cc(=O)c3ccccc3o2)cc(OC)c1OC | 18 µM | inhibition [2]: 0%; IC50 [3]: > 40 µM
COc1ccccc1-c1cc(=O)c2ccc(OC)c(OC)c2o1 | 55 µM | –
COc1ccc(-c2oc3cc(O)c(C)c(C)c3c(=O)c2OC)cc1O | 12 µM | –
COc1c(OC)c(OC)c(-c2cc(=O)c3c(OC)c(OC)c(OC)c(OC)c3o2)c(OC)c1OC | 36 µM | –
COc1c(C)c(O)c2c(=O)cc(-c3ccccc3)oc2c1C | > 100 µM | –
COc1cc(-c2oc3c(OC)c(O)c(OC)c(O)c3c(=O)c2OC)cc(O)c1OC | 32 µM | –
COc1cc2oc(-c3ccccc3)cc(=O)c2c(O)c1C | > 100 µM | –
COc1ccc(-c2oc3cc(OC)c(OC)c(OC)c3c(=O)c2O)cc1O | 14 µM | inhibition [2]: 2%; IC50 [3]: > 40 µM
COc1c(OC)c(OC)c2c(=O)cc(-c3ccc(NC(C)=O)cc3)oc2c1OC | – | GI50 [6]: > 100 µM
COc1cc(O)c2c(=O)c(OC)c(-c3ccc(OC)c(O)c3)oc2c1 [AYANIN] | 32 µM | inhibition [2]: 0%; IC50 [3]: > 40 µM
COc1ccc(-c2cc(=O)c3c(O)c(OC)c(O)c(OC)c3o2)cc1 [NEVADENSIN] | 59 µM | –
COc1ccc(-c2cc(=O)c3c(O)c(OC)c(O)cc3o2)cc1 [PECTOLINARIGENIN] | > 31 µM | inhibition [2]: 11%; IC50 [3]: > 40 µM
COc1ccc(OC)c(-c2cc(=O)c3c(OC)c(OC)c(OC)c(OC)c3o2)c1 | 24 µM | –
COc1cc(-c2oc3c(OC)cc(OC)c(O)c3c(=O)c2OC)cc(OC)c1OC | 19 µM | –
COc1cc(OC)c(-c2oc3ccccc3c(=O)c2O)c(OC)c1 | 5.9 µM | inhibition [2]: 22%; IC50 [3]: 31 µM
COc1ccc2c(=O)c(O)c(-c3ccc(OC)c(OC)c3)oc2c1 | 5.5 µM | inhibition [2]: 0%; IC50 [3]: > 40 µM
COc1cc(-c2oc3cc(OC)c(OC)c(O)c3c(=O)c2OC)ccc1O [CHRYSOSPLENOL B] | > 33 µM | –
